Test results published in ChEMBL document CHEMBL1138559, “Synthesis and in vitro anti-HIV evaluation of a new series of 6-arylmethyl-substituted S-DABOs as potential non-nucleoside HIV-1 reverse transcriptase inhibitors” (Eur J Med Chem, 2009).

Assays:
[1] = system: Human immunodeficiency virus 1; assay: Antiviral activity against HIV1 3B infected in human MT4 cells assessed as inhibition of virus-induced cytopathic effect after 4 days by MTT assay; format: functional, organism-based; settings: Human immunodeficiency virus 1, 3B, MT4, 96 h
Summary of the method: (§1)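 MT-4 cells at 1 × 10^5 cells/mL infected at MOI 0.02 (virus stocks titrated in MT-4, as CCID50), then put at once into wells with serial compound dilutions (DMSO stocks, 50 mM or higher). Incubation 4 days, 37 °C. Viable cells counted by MTT. IC50 taken as concentration protecting 50% of infected cells.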

[2] = system: Human immunodeficiency virus 2; assay: Antiviral activity against HIV2 ROD infected in human MT4 cells assessed as inhibition of virus-induced cytopathic effect after 4 days by MTT assay; format: functional, organism-based; settings: Human immunodeficiency virus 2, ROD, MT4, 96 h; summary of the method: as §1
[3] = Cytotoxicity against human MT4 cells by MTT assay; format: cell-based
Summary of the method: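 Uninfected MT-4 cells run in parallel with the antiviral plates, with serial compound dilutions from DMSO stocks (50 mM or higher), for 4 days at 37 °C. Viability read by MTT. CC50 is the concentration that lowers viability of uninfected cells by 50%.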

[4] = Selectivity index, ratio of CC50 for human MT4 cells to IC50 for HIV1 3B; format: functional
Summary of the method: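 Ratio CC50/IC50. CC50 comes from MTT viability of uninfected MT-4 cells, and IC50 from MTT protection of HIV-1-infected MT-4 cells (MOI 0.02). Both were read after 4 days at 37 °C in parallel assays.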

SMILES | IC50 [1] [µM] | IC50 [2] [µM] | CC50 [3] [µM] | Ratio CC50/IC50 [4]
CCc1c(Cc2c(Cl)cccc2Cl)nc(SCc2ccc([N+](=O)[O-])cc2)[nH]c1=O | 0.36 | > 278 | > 278 | >772
CCc1c(Cc2c(Cl)cccc2Cl)nc(SCc2ccc(OC)cc2)[nH]c1=O | 0.16 | > 287 | > 287 | >1793
COc1ccc(CSc2nc(Cc3ccc(-c4ccccc4)cc3)c(C)c(=O)[nH]2)cc1 | > 100 | > 100 | 100 | <1
COc1ccc(CSc2nc(Cc3cccc4ccccc34)c(C(C)C)c(=O)[nH]2)cc1 | 0.21 | > 37.4 | 37.4 | 178
COc1ccc(CSc2nc(Cc3ccc(Br)cc3)c(C)c(=O)[nH]2)cc1 | > 290 | > 290 | > 290 | –
COc1ccc(CSc2nc(Cc3ccccc3Br)c(C)c(=O)[nH]2)cc1 | 1.04 | > 179 | 179 | 172
COc1ccc(CSc2nc(Cc3cc(C)cc(C)c3)c(C)c(=O)[nH]2)cc1 | 1.1 | > 329 | > 329 | >299
Cc1cc(C)cc(Cc2nc(SCc3ccc([N+](=O)[O-])cc3)[nH]c(=O)c2C)c1 | 5.46 | > 316 | > 316 | >58
COc1ccc(CSc2nc(Cc3cc(C(F)(F)F)cc(C(F)(F)F)c3)c(C)c(=O)[nH]2)cc1 | > 256 | > 256 | > 256 | –
CCc1c(Cc2cc(C)cc(C)c2)nc(SCc2ccc(OC)cc2)[nH]c1=O | 0.12 | > 317 | > 317 | >2642
CCc1c(Cc2ccc(Br)cc2)nc(SCc2ccc(OC)cc2)[nH]c1=O | > 281 | > 281 | > 281 | –
CCc1c(Cc2ccccc2Br)nc(SCc2ccc([N+](=O)[O-])cc2)[nH]c1=O | 0.74 | > 272 | > 272 | >368
CCc1c(Cc2cccc(Br)c2)nc(SCc2ccc(OC)cc2)[nH]c1=O | 0.28 | > 201 | 201 | 718
CCc1c(Cc2ccc(-c3ccccc3)cc2)nc(SCc2ccc(OC)cc2)[nH]c1=O | > 194 | > 194 | 194 | <1
Cc1c(Cc2cc(C(F)(F)F)cc(C(F)(F)F)c2)nc(SCc2ccc([N+](=O)[O-])cc2)[nH]c1=O | > 248 | > 248 | > 248 | –
CCc1c(Cc2cc(C)cc(C)c2)nc(SCc2ccccc2)[nH]c1=O | 0.95 | > 343 | > 343 | >361
CCc1c(Cc2cc(C(F)(F)F)cc(C(F)(F)F)c2)nc(SCc2ccc([N+](=O)[O-])cc2)[nH]c1=O | > 242 | > 242 | > 242 | –
CCc1c(Cc2cc(C(F)(F)F)cc(C(F)(F)F)c2)nc(SCc2ccc(OC)cc2)[nH]c1=O | ≥ 9.47 | > 249 | > 249 | <=26
COc1ccc(CSc2nc(Cc3cccc(Br)c3)c(C)c(=O)[nH]2)cc1 | 6.42 | > 290 | > 290 | >45
Cc1c(Cc2cccc(Br)c2)nc(SCc2ccc([N+](=O)[O-])cc2)[nH]c1=O | 14.2 | > 280 | > 280 | >20
Cc1c(Cc2ccccc2Br)nc(SCc2ccc([N+](=O)[O-])cc2)[nH]c1=O | 1.46 | > 246 | ≥ 246 | >=168
CCc1c(Cc2cc(C)cc(C)c2)nc(SCc2ccc([N+](=O)[O-])cc2)[nH]c1=O | 0.16 | > 305 | > 305 | >1906
CCc1c(Cc2cccc3ccccc23)nc(SCc2ccc(OC)cc2)[nH]c1=O | 1.32 | > 227 | 261 | 198
CCc1c(Cc2cccc(Br)c2)nc(SCc2ccc([N+](=O)[O-])cc2)[nH]c1=O | 1.34 | > 187 | 187 | 139.6
CCc1c(Cc2ccccc2Br)nc(SCc2ccc(OC)cc2)[nH]c1=O | 0.23 | > 165 | 165 | 717
O=c1[nH]cnc2c1ncn2[C@H]1CC[C@@H](CO)O1 [DIDANOSINE] | 5.37 | 2.71 | ≥ 529 | >=98
Cc1c(Sc2ccccc2)n(COCCO)c(=O)[nH]c1=O [HEPT] | 5.06 | > 405 | ≤ 399 | 79
